# Activity calls are given as the source filed them. The rule behind the calls is not given here.
# What was measured:
# [1] = Antiproliferative activity against human MCF7 cells after 72 hrs by MTT assay; format: functional, cell-based; conditions: MCF7, 72 h
# Procedure, shortened: (§1)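 Tumour cells were grown as monolayers in DMEM with 10 % FBS, 2 mM L-glutamine, penicillin and streptomycin at 37 °C under 5 % CO₂. Tenfold dilutions from 10^-8 to 10^-4 M were applied for 72 h, followed by MTT read at 570 nm. IC50 came from linear regression of percentage growth; at least two experiments, quadruplicate points.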
# [2] = Antiproliferative activity against human H460 cells after 72 hrs by MTT assay; format: functional, cell-based; conditions: NCI-H460, 72 h
# Procedure, shortened: as §1, with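 “CO₂. They were seeded at 3×10^4 cells/mL (HCT 116, H460) or 5×10^4 cells/mL (MCF-7).” for “CO₂.”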
# [3] = Antiproliferative activity against human shGFP-fused HMLE cells after 72 hrs by MTT assay; format: cell-based
# Procedure, shortened: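 HMLE-shGFP cells were kept in a 1:1 mix of DMEM + 10 % FBS with insulin, hydrocortisone and HuMEC medium at 37 °C, 5 % CO₂. Agents were given as tenfold dilutions from 10^-8 to 10^-4 M for 72 h, then MTT absorbance was read at 570 nm. IC50 was interpolated by linear regression of percentage growth; at least two experiments, each point in quadruplicate.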
# [4] = Antiproliferative activity against human HCT116 cells after 72 hrs by MTT assay; format: functional, cell-based; conditions: HCT-116, 72 h; procedure, shortened: as §1
# [5] = Binding affinity to duplex calf thymus DNA assessed as change in melting temperature at drug/DNA ratio of 0.5 by spectrophotometric analysis
# Procedure, shortened: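 Calf-thymus DNA at 20 μM was heated with or without compound at 10 or 20 μM (drug/base-pair ratio 0.5 or 1) in BPE buffer (6 mM Na₂HPO₄, 2 mM NaH₂PO₄, 1 mM EDTA, pH 7.1). A260 was read every minute from 20 to 100 °C, rising 1 °C per min, and ΔTm was derived.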
# [6] = Binding affinity to duplex calf thymus DNA assessed as bathochromic shift at 20 uM by UV/visible spectroscopic analysis
# Procedure, shortened: (§2)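 Compound at 20 μM in BPE buffer (pH 7.1) was titrated with calf-thymus DNA at 1–140 μM in a 10 mm quartz cuvette. Spectra were recorded from 240 to 480 nm against a reference cuvette holding DNA at the same concentration.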
# Escherichia coli = experiment: Binding affinity to negatively supercoiled pUC19 DNA assessed as DNA intercalation by measuring generation of positively supercoiled DNA up to 50 uM preincubated for 15 mins followed by human DNA topoisomerase 1 addition measured after 30 mins by agarose gel electrophoresis
# Procedure, shortened: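 Supercoiled pUC19 plasmid was treated with human topoisomerase I, alone or with compound, and topoisomers were resolved by agarose gel electrophoresis. Poisoning, seen as nicked plasmid, was assessed on ethidium bromide-containing agarose gels at up to 100 μM compound.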
# [7] = Binding affinity to duplex calf thymus DNA assessed as induction of negative circular dichroic signal at 1 to 60 uM by circular dichroism analysis
# Procedure, shortened: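 Calf-thymus DNA at 50 μM was incubated in BPE buffer with or without compound at 1, 5, 10, 20, 30, 40, 50 and 60 μM. CD spectra were recorded from 480 to 230 nm in a 10 mm cell at 20 °C. The compound alone at 60 μM was checked for intrinsic CD.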
# [8] = Binding affinity to duplex calf thymus DNA assessed as hypsochromic shift at 20 uM by UV/visible spectroscopic analysis; procedure, shortened: as §2
# [9] = Binding affinity to duplex calf thymus DNA assessed as change in melting temperature at drug/DNA ratio of 0.05 by spectrophotometric analysis
# [10] = Binding affinity to duplex calf thymus DNA assessed as change in melting temperature at drug/DNA ratio of 0.1 by spectrophotometric analysis
# [11] = Binding affinity to radiolabeled 265bp DNA (unknown origin) at 0.5 to 50 uM by DNase 1 footprinting analysis
# [12] = Binding affinity to 0.5 to 480 uM of duplex […] (unknown origin) at 0.5 to 540 uM by fluorescence spectroscopic analysis
# Procedure, shortened: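 Fluorescent compounds at 10 μM in BPE buffer (pH 7.1) were measured with and without rising calf-thymus DNA. Emission was scanned from 400 to 700 nm. K_sv was taken as the slope of the Stern–Volmer plot F₀/F = 1 + K_sv[ct-DNA].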
# [13] = Binding affinity to duplex calf thymus DNA assessed as change in melting temperature at drug/DNA ratio of 0.25 by spectrophotometric analysis
SMILES,IC50 ([1]; read-out: IC50),IC50 ([1]; read-out: pIC50 (converted)),IC50 ([2]; read-out: IC50),IC50 ([2]; read-out: pIC50 (converted)),IC50 [3],IC50 ([4]; read-out: IC50),IC50 ([4]; read-out: pIC50 (converted)),ΔTm [5],Activity [6],inhibition (Escherichia coli),Activity [7],Activity [8],ΔTm [9],ΔTm [10],Activity [11],Activity [12],ΔTm [13]
CN1CCN(c2ccc3cc(C#N)c4nc5ccccc5n4c3c2)CC1,2000 nM,2000 nM,1 µM,1 µM,500 nM,0.6 µM,0.6 µM,,,,,,,,,,
CC(C)CNc1ccc2c(NCC(C)C)c(C#N)c3nc4ccccc4n3c2c1,2000 nM,2000 nM,3 µM,3 µM,,2 µM,2 µM,,,,,,,,,,
CC1CN(c2ccc3c(N4CC(C)NC(C)C4)c(C#N)c4nc5ccccc5n4c3c2)CC(C)N1 (stereo unspecified),1000 nM,1000 nM,0.8 µM,0.8 µM,200 nM,0.4 µM,0.4 µM,,,,,,,,,,
CCCCCN(CCCCC)c1ccc2c(N(CCCCC)CCCCC)c(C#N)c3nc4ccccc4n3c2c1,> 100000 nM,> 100000 nM,> 100 µM,500 µM,,> 100 µM,> 100 µM,,,,,,,,,,
CC1CN(c2ccc3cc(C#N)c4nc5ccccc5n4c3c2)CC(C)N1 (stereo unspecified),600 nM,600 nM,0.5 µM,0.5 µM,200 nM,0.3 µM,0.3 µM,0 °C,,,,,,,,,
CC(C)CCNc1ccc2cc(C#N)c3nc4ccccc4n3c2c1,2000 nM,2000 nM,4 µM,4 µM,3000 nM,3 µM,3 µM,,,,,,,,,,
CC(C)Nc1ccc2c(NC(C)C)c(C#N)c3nc4ccccc4n3c2c1,7000 nM,7000 nM,21 µM,21 µM,,≥ 10 µM,10 µM,,,,,,,,,,
CCN(CC)c1ccc2c(N(CC)CC)c(C#N)c3nc4ccccc4n3c2c1,22000 nM,22000 nM,25 µM,25 µM,,16 µM,16 µM,,,,,,,,,,
C[N+]1(C)CCN(c2ccc3c(N4CC[N+](C)(C)CC4)c(C#N)c4nc5ccccc5n4c3c2)CC1,> 100000 nM,500000 nM,> 100 µM,500 µM,,> 100 µM,> 100 µM,,Active,Active,Active,Active,2.1 °C,20.7 °C,Active,Active,
COc1cccc2c1C(=O)c1c(O)c3c(c(O)c1C2=O)C[C@@](O)(C(=O)CO)C[C@@H]3O[C@H]1C[C@H](N)[C@H](O)[C@H](C)O1 [DOXORUBICIN],,,0.03 µM,,10 nM,,,,,,,,,,,,
CN1CCN(c2ccc3c(N4CCN(C)CC4)c(C#N)c4nc5ccccc5n4c3c2)CC1,3000 to 4000 nM,3000 nM,3 to 4 µM,4 µM,,2 µM,2 µM,,,,,,,,,,
CC(C)CCNc1c(C#N)c2nc3ccccc3n2c2ccccc12,4000 nM,4000 nM,2 µM,2 µM,,5 µM,5 µM,,,,,,,,,,
CC(C)CCNc1ccc2c(NCCC(C)C)c(C#N)c3nc4ccccc4n3c2c1,2000 nM,2000 nM,5 µM,5 µM,6000 nM,6 µM,6 µM,,,,,,,,,,
COc1cc([C@@H]2c3cc4c(cc3[C@@H](O[C@@H]3O[C@@H]5CO[C@@H](C)O[C@H]5[C@H](O)[C@H]3O)[C@H]3COC(=O)[C@H]23)OCO4)cc(OC)c1O [ETOPOSIDE],1000 nM,,0.1 µM,,400 nM,5 µM,,,,,,,,,,,
CCCCNc1ccc2c(NCCCC)c(C#N)c3nc4ccccc4n3c2c1,5000 nM,5000 nM,4 µM,4 µM,,7 µM,7 µM,,,,,,,,,,
N#Cc1c(N2CCOCC2)c2ccc(N3CCOCC3)cc2n2c1nc1ccccc12,9000 nM,8990 nM,18 µM,18 µM,,11 µM,11 µM,0.5 °C,,,,,,,,,
N#Cc1c(N2CCCCC2)c2ccc(N3CCCCC3)cc2n2c1nc1ccccc12,10000 nM,10000 nM,15 µM,15 µM,,11 µM,11 µM,0.7 °C,,,,,,,,,
N#Cc1c(N2CCNCC2)c2ccc(N3CCNCC3)cc2n2c1nc1ccccc12,1000 nM,1000 nM,4 µM,4 µM,2000 nM,1.5 µM,1.5 µM,20.1 °C,Active,Active,Active,Active,,5.1 °C,Active,Active,15.9 °C
CNc1ccc2c(NC)c(C#N)c3nc4ccccc4n3c2c1,2000 nM,2000 nM,≥ 100 µM,100 µM,,7 µM,7 µM,1.2 °C,,,,,,,,,
CCCN(CCC)c1ccc2c(N(CCC)CCC)c(C#N)c3nc4ccccc4n3c2c1,21000 nM,21000 nM,29 µM,29 µM,,14 µM,14 µM,0 °C,,,,,,,,,
CN1CCN(c2c(C#N)c3nc4ccccc4n3c3ccccc23)CC1,3000 nM,3000 nM,4 µM,4 µM,,3 µM,3 µM,,,,,,,,,,
CC(C)Nc1ccc2cc(C#N)c3nc4ccccc4n3c2c1,700 nM,700 nM,2 µM,2 µM,1000 nM,0.8 µM,0.8 µM,,,,,,,,,,
CC(C)Nc1c(C#N)c2nc3ccccc3n2c2ccccc12,20000 nM,20000 nM,5 µM,5 µM,,13 µM,13 µM,,,,,,,,,,
CCCCCCNc1ccc2cc(C#N)c3nc4ccccc4n3c2c1,5000 nM,5000 nM,5 µM,5 µM,,5 µM,5 µM,,,,,,,,,,
CCCCCCNc1ccc2c(NCCCCCC)c(C#N)c3nc4ccccc4n3c2c1,> 100000 nM,> 100000 nM,> 100 µM,500 µM,,> 100 µM,> 100 µM,,,,,,,,,,
CC1CN(c2c(C#N)c3nc4ccccc4n3c3ccccc23)CC(C)N1 (stereo unspecified),6000 nM,6000 nM,4 µM,4 µM,3000 nM,3 µM,3 µM,,,,,,,,,,
CCCCCCNc1c(C#N)c2nc3ccccc3n2c2ccccc12,3000 nM,3000 nM,2 µM,2 µM,,4 µM,4 µM,,,,,,,,,,

# Source: ChEMBL document CHEMBL3865821, “Amino substituted benzimidazo[1,2-a]quinolines: Antiproliferative potency, 3D QSAR study and DNA binding properties” (Eur J Med Chem, 2016)
